Screening results: PubChem, several laboratories
Sampled rows, rich in hits. Any-hit rate of the full collection: about 2.5%.
SENP1 FRET inh: blocks the human SENP1 SUMO protease catalytic domain | Q9P0U3 | recombinant SENP1 catalytic domain, CyPet-SUMO1-YPet FRET cleavage | inhibition, % at 10 µM | hit rate 0.21% among 360,000 | AID 624204;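 active = inhibition at least 30% at 10 µM, raw YFP signal under a set limit, fluorescence ratio 0.5 to 1.5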
Target sequence (Q9P0U3 419-644 limits assumed): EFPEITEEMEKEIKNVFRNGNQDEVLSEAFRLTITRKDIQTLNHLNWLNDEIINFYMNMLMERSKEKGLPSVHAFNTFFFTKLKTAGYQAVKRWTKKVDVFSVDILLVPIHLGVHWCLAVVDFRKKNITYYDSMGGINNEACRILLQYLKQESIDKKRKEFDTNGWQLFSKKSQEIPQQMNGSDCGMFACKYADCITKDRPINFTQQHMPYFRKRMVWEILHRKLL
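Test system: recombinant human SENP1 catalytic domain, His6-tagged / Medium: pH 8 Tris buffer with EDTA, NaCl, BME, BSA, NP40, catalase / Also added: SUMO1 FRET substrate flanked by Cypet and Ypet, 25 nM / Times: 50 min reaction at room temperature / Signal: FRET, CFP and YFP emission / Control set: no-enzyme low control and enzyme-plus-DMSO high control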
NadD block: inhibitors of Staphylococcus aureus NadD | purified NadD enzyme, colorimetric absorbance read-out | inhibition, % at 20 µM | hit rate 0.78% among 360,000; in the data active = inhibition above about 26%
GRK2 aptamer HTS: human GRK2 inhibition via aptamer displacement | P25098 | bead flow cytometry, FAM-aptamer displacement from GRK2 | inhibition of aptamer binding, % at 10 µM | hit rate 0.59% among 330,000;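 active = inhibition of aptamer binding above 40%, roughly 3 SD of noise, on plates passing a quality check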;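 also: median bead fluorescence of bound FAM aptamer so fluorescent compounds give negative values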
B2AR ag: activates human beta-2 adrenergic receptor causing internalization. Am2.2-beta2AR cells, FAP receptor internalization, flow cytometry. hit rate 0.43% among 340,000. response, % (test concentration not listed). P07550;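 active = response above a set limit, near 3 SD of response in nonfluorescent compounds, cut at about 42% in these data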
ABHD5-PLIN5 inh: blocks binding of human ABHD5 to perilipin-5; Split G. princeps luciferase complementation, luminescence, 4 h; inhibition, % at 4 µM; hit rate 0.78% among 360,000; AID 602281;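 active = inhibition above the mean inhibition across every tested compound plus 3 SD, cut at about 22% in these data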
GRK2 inh confirm: human GRK2 inhibition confirmation, cherry pick 1; bead-bound GRK2, FAM-aptamer displacement, flow cytometry; hit rate 4% among 2,000; AID 504451; aptamer displacement, % at 10 µM; shares compounds with GRK2 aptamer HTS;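 active = aptamer displacement above 40%, near three times the noise of non-fluorescent compounds, on plates passing quality checks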;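 also: negative values mostly reflect intrinsic compound fluorescence rather than true enhancement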
Aptamer quench SP: aptamer fluorescence quenching in GRK2 counter-screen | shares compounds with GRK2 aptamer HTS | Carboxyfluorescein RNA aptamer on beads, flow cytometry quenching; hits give low values | fluorescence response (% of DMSO), % at 10 µM | 2,000 tested, under 10 active;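 active = compounds that quench the bead-bound fluorescent RNA probe, cutting fluorescence to under half of the solvent control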;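 also: counterscreen run without GRK2 so only probe quenching by compound is measured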
Numbers stand for hits; – = inactive; · = no result given.

SMILES	SENP1 FRET inh	NadD block	GRK2 aptamer HTS	B2AR ag	ABHD5-PLIN5 inh	GRK2 inh confirm	Aptamer quench SP
CCN(CC(=O)NCc1cccs1)C(=O)c1cccc(S(=O)(=O)NC)c1	–	–	48.0	–	–	–	–
CCOc1ccc(OCCCC(=O)ON=C(N)c2ccccc2C)cc1	–	–	–	–	–	·	·
CC1(C)C2CC=C(/C=N/NC(=O)c3ccc(O)cc3)C1C2 (centres undefined)	–	–	74.0	–	–	–	–
CCOc1ccc(-c2c(C(=O)N/N=C(\C)c3cccnc3)nnn2-c2nonc2N)cc1	–	–	–	–	–	·	·
Cn1cnc([N+](=O)[O-])c1Sc1nc2ccccc2[nH]1	–	–	–	–	–	·	·
COc1cc(NC(=O)c2cccc([N+](=O)[O-])c2)ccc1NC(=O)c1ccco1	–	–	–	–	–	·	·
COc1ccc2c(c1OC)C(=O)OC2Nc1nc(-c2ccc([N+](=O)[O-])cc2)cs1 (centres undefined)	–	–	–	–	–	·	·
Cc1ccc(NC(=O)c2sc3nc(CCl)[nH]c(=O)c3c2C)c(C)c1	–	–	·	–	–	·	·
COCCn1c(=O)[nH]c2cc(C(=O)Nc3ccc(OC)c(Cl)c3)ccc2c1=O	–	–	57	–	–	–	–
O=C1NC[C@H](Cc2ccccc2)N(C[C@H]2CCCN2C[C@H](Cc2ccccc2)N2C[C@H](Cc3ccccc3)N(CC3CCCCCC3)C(=O)C2=O)C1=O	–	–	·	–	–	·	·
COC(=O)[C@]12CCCCC=C1N(Cc1ccccc1)C(=O)[C@H](CC(=O)NCCC(C)C)C2	–	–	·	·	–	·	·
CC(C)C(C)NC(=O)CSc1ccc(S(=O)(=O)N2CCOCC2)cn1 (centres undefined)	–	–	61.0	–	–	–	–
COc1ccc(CCC(=O)NCCOc2ccccc2Cl)cc1	–	–	–	–	–	·	·
O=C(CCCCC(=O)NCc1cccs1)NCc1cccs1	–	–	–	–	–	·	·
C#CCOCCOCCOCCNc1nc(N2CCN(C(=O)CCCCCCCCCCNC(=O)Cn3cc(C[C@@H](C)O)nn3)CC2)nc(N2CCN(C(=O)CCCCCCCCCCNC(=O)[C@@H](CCSC)n3cc(CCO)nn3)CC2)n1	–	–	–	–	–	·	·
O=C(Oc1cccc2c(O)cccc12)c1ccccc1	–	–	42	–	–	–	–
COc1nc(-c2ccccc2)cc(C(F)(F)F)n1	–	–	–	–	–	·	·
Cc1cccc(NC(=O)CCS(=O)(=O)c2ccccc2)n1	–	–	–	–	–	–	–
C=CCC(CC(O)COCCC)C(=O)NNC(=S)Nc1ccccc1 (centres undefined)	–	–	46.0	–	–	–	–
O=C(Nc1nc(-c2cccs2)cs1)c1ccc(S(=O)(=O)N2CCCC2)cc1	–	–	–	–	–	–	–
Cc1cccc(C)c1OCCCCN1CCNCC1	–	–	42.0	–	–	–	–
CCOC(=O)c1c(Nc2ccc(Cl)cc2)sc(/C=C2\C=Nc3ccccc32)c1O	–	32.7	–	–	–	·	·
O=C(COC(=O)c1ccc2ccccc2c1)NCc1ccccc1	–	–	·	·	–	·	·
CC(C)(C)OC(=O)N1CCCC(C(=O)Nc2cccc(C(=O)NCCCCc3ccccc3)c2)C1 (centres undefined)	–	–	·	–	–	·	·
CCc1nonc1NC(=O)COc1cc(C)c(Cl)c(C)c1	–	–	70	–	–	–	–
Cc1ccc(-c2c(C#N)c(N)n(-c3ccc(C)cc3)c(=O)c2C#N)cc1	–	–	42.0	–	–	–	–
COc1ccc2[nH]c3c(=O)n(/N=C/c4ccc(OC)c(CN5CCCC5)c4)c(C)nc3c2c1	–	–	59.0	–	–	–	–
Fc1ccccc1N1CCN(C(c2ccncc2)c2nnnn2C2CCCC2)CC1 (centres undefined)	–	–	53	–	–	–	–
CCOc1ccc(NC(=O)Cn2nnc(-c3ccccc3F)n2)cc1	–	–	–	–	–	·	·
C[C@]12C=CC(=O)C=C1CC[C@@H]1[C@@H]2C(=O)C[C@@]2(C)[C@H]1CC[C@]2(O)C(=O)COC(=O)CCC(=O)O	–	–	78	–	–	–	–
